Source: PubChem
ADAM10 inh = inhibits human ADAM10; recombinant ADAM10, EDANS/DABCYL FRET peptide cleavage, 3 h; inhibition, % at 7 µM; O14672; 370,000 tested, 0.62% active;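 active = inhibition above a per-campaign cutoff equal to the mean of compounds falling between control-based bounds plus 3 SD, cut at about 20% in these data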;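 note: 0% = DMSO wells while the 100% control is not disclosed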
PLC-gamma1 inh = inhibitors of human phospholipase C gamma1 | 370,000 tested, 0.84% active | purified PLC-gamma1, fluorogenic substrate, fluorescence | AID 720700 | P19174 | inhibition, % at 12.2 µM; in the data active = inhibition above about 9.5%
Target sequence (P19174 whole entry, looked up): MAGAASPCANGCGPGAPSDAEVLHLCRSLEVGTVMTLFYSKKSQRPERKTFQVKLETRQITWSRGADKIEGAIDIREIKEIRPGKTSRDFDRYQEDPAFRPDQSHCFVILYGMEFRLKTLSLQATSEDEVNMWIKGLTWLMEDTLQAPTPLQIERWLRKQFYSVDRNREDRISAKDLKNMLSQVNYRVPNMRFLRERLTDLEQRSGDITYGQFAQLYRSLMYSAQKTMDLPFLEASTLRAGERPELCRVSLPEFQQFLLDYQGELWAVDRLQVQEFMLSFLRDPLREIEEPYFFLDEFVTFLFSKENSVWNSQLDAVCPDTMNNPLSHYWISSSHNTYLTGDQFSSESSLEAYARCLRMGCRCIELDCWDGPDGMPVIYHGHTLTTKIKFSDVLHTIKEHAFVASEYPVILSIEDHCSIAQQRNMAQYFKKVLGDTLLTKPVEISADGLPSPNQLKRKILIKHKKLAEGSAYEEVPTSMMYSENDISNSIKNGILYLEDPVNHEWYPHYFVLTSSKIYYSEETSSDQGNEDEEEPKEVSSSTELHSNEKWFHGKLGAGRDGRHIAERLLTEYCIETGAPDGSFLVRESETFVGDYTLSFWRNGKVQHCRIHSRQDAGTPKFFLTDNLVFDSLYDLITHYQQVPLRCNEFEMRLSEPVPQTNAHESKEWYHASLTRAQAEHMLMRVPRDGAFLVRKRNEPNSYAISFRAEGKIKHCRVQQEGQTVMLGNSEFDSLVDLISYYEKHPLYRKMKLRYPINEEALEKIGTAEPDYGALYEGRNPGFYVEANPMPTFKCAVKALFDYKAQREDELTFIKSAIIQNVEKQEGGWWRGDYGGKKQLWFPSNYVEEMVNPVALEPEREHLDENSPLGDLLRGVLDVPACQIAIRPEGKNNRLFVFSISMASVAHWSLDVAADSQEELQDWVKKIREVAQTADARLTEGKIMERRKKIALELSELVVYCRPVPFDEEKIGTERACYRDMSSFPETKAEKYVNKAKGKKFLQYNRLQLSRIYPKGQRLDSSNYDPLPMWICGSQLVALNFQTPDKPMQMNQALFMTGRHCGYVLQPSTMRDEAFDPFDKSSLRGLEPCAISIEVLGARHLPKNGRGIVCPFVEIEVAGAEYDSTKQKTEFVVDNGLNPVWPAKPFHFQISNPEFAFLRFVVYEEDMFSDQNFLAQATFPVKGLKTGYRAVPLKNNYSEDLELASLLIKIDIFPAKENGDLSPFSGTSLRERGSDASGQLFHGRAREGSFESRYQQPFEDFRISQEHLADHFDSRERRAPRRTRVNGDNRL
ADAM17 inh = inhibits human ADAM17; P78536; recombinant ADAM17, EDANS/DABCYL FRET peptide cleavage; inhibition, % at 6.95 µM; 370,000 tested, 0.83% active; AID 720648;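 active = inhibition above the mean of compounds lying between control limits plus 3 SD, set per campaign, cut at about 8.5% in these data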;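 note: 0% = DMSO-only wells as the low control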
Tn7 DDE FP = DD(E)-Tn7 binding inhibition, primary FP screen; FP displacement of FITC-Tn7 peptide from fibrin DD(E); 0% = median of compound wells per plate; 370,000 tested, 0.13% active; P02675; inhibition, % at 8.3 µM; AID 720508;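 active = inhibition above the mean of compounds falling within the control limits plus 3 SD of them, cut at about 14% in these data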;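 note: 0% = plate median of compound wells and 100% = 10 µM Aha-Tn7 peptide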
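Test system: human clot-derived fibrin DD(E) complex / Quantity: 2 µM final DD(E) protein / Incubation: 10 min plus 3 h, room temperature / Measured by: fluorescence polarization / Benchmarks: high control of 10 µM Aha-Tn7 peptide / Replicates: singlicate testing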
DDE Tn6 FP inh = DD(E)-Tn6 binding inhibition, primary FP screen. P02675. Fibrin DD(E) TRITC-Tn6 fluorescence polarization displacement. inhibition, % at 8.3 µM. 370,000 tested, 0.21% active;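 active = inhibition above a per-campaign cutoff: mean of compounds within control limits plus 3 SD, cut at about 15% in these data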;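 note: 0% = median of all compound wells on the plate and 100% = blocking peptide control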
PLC-beta3 inh = PLC-beta3 (human) inhibition, primary screen; Purified PLC-beta3, fluorogenic substrate, fluorescence; 370,000 tested, 0.18% active; AID 720704; inhibition, % at 12.2 µM; Q01970; in the data active = inhibition above about 11%;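 note: 0% = median of compound wells on plate and 100% = full blocker control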
ADAM10 counter = counter-screen for ADAM17 exosite inhibitors: inhibitors of human ADAM10. inhibition, % at 6.95 µM. recombinant ADAM10, EDANS/DABCYL FRET peptide cleavage, 3 h. 2,900 tested, 47% active. AID 743256. shares compounds with ADAM17 inh;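 active = mean inhibition over the triplicate runs exceeds the activity threshold set in the earlier primary screen, cut at about 20% in these data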;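 note: 0% = DMSO wells and 100% = marimastat wells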
ADAM17 confirm = confirmation of inhibitors of human ADAM17; shares compounds with ADAM17 inh; recombinant ADAM17, EDANS/DABCYL QFRET peptide cleavage; inhibition, % at 6.95 µM; 2,900 tested, 65% active;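 active = mean inhibition across replicates above the hit cutoff set in the primary screen, cut at about 8.5% in these data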;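 note: 0% = DMSO wells and 100% = marimastat wells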
* hit, by the source's call. Most compounds without a hit are left out; they make up all but 2.3% or so of the library.

How did CSCCC(NS(=O)(=O)c1ccc(Cl)cc1)C(=O)OCC(=O)c1c(C)[nH]c2ccccc12 (centres undefined) do in these assays?
ADAM10 inh: 20; PLC-gamma1 inh: 3; ADAM17 inh: 9.7*; Tn7 DDE FP: -1; DDE Tn6 FP inh: 1; PLC-beta3 inh: 3; ADAM10 counter: 29*; ADAM17 confirm: 17*

Results for COc1ccc(CCNC(=O)Cc2ccccc2)cc1OC ?
ADAM10 inh: 1; PLC-gamma1 inh: -1; ADAM17 inh: 0; Tn7 DDE FP: -2; DDE Tn6 FP inh: -3; PLC-beta3 inh: -4

What do the screens show for `CC(C)C[C@@H]1COc2cc(Br)ccc2S(=O)(=O)N1Cc1cn(CCC2OCCO2)nn1`?
ADAM10 inh: 3; PLC-gamma1 inh: 0; ADAM17 inh: -1; Tn7 DDE FP: -8; DDE Tn6 FP inh: 6; PLC-beta3 inh: 0

Results for CN(C)S(=O)(=O)c1ccc(/C(O)=C2/C(=O)C(=O)N(Cc3cccnc3)C2c2ccco2)cc1 (centres undefined) ?
ADAM10 inh: 0; PLC-gamma1 inh: -2; ADAM17 inh: 12*; Tn7 DDE FP: -1; DDE Tn6 FP inh: 1; PLC-beta3 inh: 2; ADAM10 counter: 3; ADAM17 confirm: 2

What do the screens show for `COC(=O)C1CN(Cc2ccc(F)cc2)CCS(=O)(=O)N1Cc1cn(CCOC(C)=O)nn1` (centres undefined)?
ADAM10 inh: 2; PLC-gamma1 inh: 0; ADAM17 inh: 1; Tn7 DDE FP: -1; DDE Tn6 FP inh: 1; PLC-beta3 inh: 4

What do the screens show for `COCC(C)n1c(C)cc(C(=O)CSc2nnc(Nc3ccccc3F)s2)c1C` (centres undefined)?
ADAM10 inh: 15; PLC-gamma1 inh: 6; ADAM17 inh: 15*; Tn7 DDE FP: -6; DDE Tn6 FP inh: -3; PLC-beta3 inh: 2; ADAM10 counter: 1; ADAM17 confirm: 2

Results for C[C@@H]1[C@@H](O)C[C@@]2(C[C@H](O)c3cc(F)ccc3O2)O[C@H]1c1ccccc1Cl ?
ADAM10 inh: 7; PLC-gamma1 inh: -5; ADAM17 inh: 0; Tn7 DDE FP: -5; DDE Tn6 FP inh: -1; PLC-beta3 inh: -4

How did COC(=O)c1ccc2nc(-c3ccccc3)c(Cc3cccc(Cl)c3)n2c1 do in these assays?
ADAM10 inh: -111; PLC-gamma1 inh: -66; ADAM17 inh: -25; Tn7 DDE FP: 4; DDE Tn6 FP inh: 2; PLC-beta3 inh: -99

What do the screens show for `O=C(Nc1ccc(S(=O)(=O)N2CCOCC2)cc1)c1cc(-c2ccccc2O)n[nH]1`?
ADAM10 inh: 15; PLC-gamma1 inh: 1; ADAM17 inh: 7; Tn7 DDE FP: -1; DDE Tn6 FP inh: 3; PLC-beta3 inh: -35

Results for Cc1cc(S(=O)(=O)N2CCC3(CC2)OCCN3S(=O)(=O)c2cccs2)ccc1F ?
ADAM10 inh: 13; PLC-gamma1 inh: 4; ADAM17 inh: 12*; Tn7 DDE FP: 0; DDE Tn6 FP inh: -2; PLC-beta3 inh: -2; ADAM10 counter: 13; ADAM17 confirm: 9.2*

What do the screens show for `COC1OC2COC(c3ccccc3)OC2C(OC(=O)c2ccccc2)C1OC(=O)c1ccccc1` (centres undefined)?
ADAM10 inh: 14; PLC-gamma1 inh: 5; ADAM17 inh: -2; Tn7 DDE FP: 3; DDE Tn6 FP inh: -1; PLC-beta3 inh: 4

What do the screens show for `CC1(C)CC(=O)c2c(nc(SCC(=O)Nc3nsc(-c4ccccc4)n3)c(C#N)c2-c2ccccc2)C1`?
ADAM10 inh: 6; PLC-gamma1 inh: -1; ADAM17 inh: -5; Tn7 DDE FP: -4; DDE Tn6 FP inh: 9; PLC-beta3 inh: 0

Results for C[C@H]1CN(c2ccc(Br)cc2)C(=O)[C@@H]1CC(=O)Nc1ccccc1 ?
ADAM10 inh: 9; PLC-gamma1 inh: 2; ADAM17 inh: 11*; Tn7 DDE FP: -8; DDE Tn6 FP inh: -5; PLC-beta3 inh: 4; ADAM10 counter: 7; ADAM17 confirm: 6
